Compounds with a hit are over-represented: about 0.6% of the library has one in this group of screens.
PolyA inhibitor: yeast polyadenylation inhibition; S. cerevisiae SKY197-pL101 polyadenylation reporter, beta-gal luminescence; efflux-impaired pdr1/pdr3 knockout yeast; score 100 = 6 SD above DMSO; activity score, % at 12 µM; 300,000 tested, 0.02% active; AID 1875;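 active = lowest replicate activity score at least 50, where 100 means six control SD above control mean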;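 also: yeast exposed to compound for 9 h at 30 °C; higher score means more reporter readthrough which indicates perturbed polyadenylation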
GSK3A inh: blocks human GSK-3 alpha kinase. 320,000 tested, 0.1% active. P49840. AID 2650. inhibition, % at 10 µM. ADP-Glo luminescence, 60 min;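 active = more than half of replicates show inhibition above 20%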;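 also: GST-tagged GSK-3 alpha with peptide substrate and 25 µM ATP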
GSK3beta inhib: inhibitors of human GSK3beta kinase; P49841; GST-GSK3beta kinase, ADP-Glo luminescence, 60 min; active compounds read low; activity score (negative = inhibition), % at 10 µM; 300,000 tested, 0.038% active;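 active = more than half of replicate wells score below -50%, meaning over 50% inhibition versus plate controls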
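Assay system: GST-tagged human GSK3beta kinase, cell-free; Input: 1.6 ng GSK3beta; Medium: Tris/MgCl2 kinase buffer; Timing: 60 min enzyme reaction, room temperature; Signal: ADP-Glo luminescence quantifying ADP generated by kinase; Evaluation: score relative to plate controls; Benchmarks: DMSO neutral wells and GW8510 at 20 µM as positive.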
Efflux pump inh: antifungal efflux pump inhibition, Nile Red retention; S. cerevisiae Candida pump triplex; 330,000 tested, 0.44% active; inhibition, % at 10 µM;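 active = plate passing quality check with inhibition over a set limit, or well fluorescence over plate mean plus 4 SD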;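 also: Nile Red retained in pooled yeast measured as flow cytometry median fluorescence; higher means more Nile Red kept so more efflux inhibition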
STK33 kinase inh: inhibitors of human STK33 kinase; purified STK33, MBP phosphorylation, ADP-Glo luminescence; inhibition, % at 10 µM; 320,000 tested, 0.073% active;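 active = inhibition at or above 25%, using the most active replicate where run in duplicate; inactive = inhibition below 25%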
Target sequence (Q9BYT3 whole entry, looked up): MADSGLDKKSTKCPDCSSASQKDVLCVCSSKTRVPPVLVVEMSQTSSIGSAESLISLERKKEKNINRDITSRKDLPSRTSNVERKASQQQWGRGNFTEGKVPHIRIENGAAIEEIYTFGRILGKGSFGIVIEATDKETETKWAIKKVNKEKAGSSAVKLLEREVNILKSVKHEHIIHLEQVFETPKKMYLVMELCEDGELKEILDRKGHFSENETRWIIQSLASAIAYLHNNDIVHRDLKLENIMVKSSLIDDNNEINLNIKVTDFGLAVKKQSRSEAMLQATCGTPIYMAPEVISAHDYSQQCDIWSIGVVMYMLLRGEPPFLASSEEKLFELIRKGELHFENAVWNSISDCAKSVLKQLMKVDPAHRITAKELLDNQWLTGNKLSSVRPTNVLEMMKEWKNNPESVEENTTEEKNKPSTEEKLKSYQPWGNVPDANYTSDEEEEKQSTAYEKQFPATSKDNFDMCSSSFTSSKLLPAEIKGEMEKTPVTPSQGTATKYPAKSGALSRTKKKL
Cmpd fluor yeast: compound fluorescence in yeast efflux pump counter-screen. shares compounds with Efflux pump inh. S. cerevisiae AD/pABC3, flow cytometry. fluorescence ratio to DMSO, % at 10 µM. 1,700 tested, 4% active;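 active = fluorescence ratio to DMSO above its plate's cutoff, the plate mean ratio plus 5 SD, cut at about 210% in these data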;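 also: unstained yeast with no Nile Red so the signal is compound autofluorescence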
CaMdr1 efflux inh: blocks the Candida albicans Mdr1 efflux pump in yeast. shares compounds with Efflux pump inh. S. cerevisiae AD/CaMDR1, Nile Red efflux, flow cytometry. inhibition, % at 10 µM. 1,700 tested, 1% active. AID 588518; in the data active = inhibition above about 26%;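 also: higher means more Nile Red retained so more efflux inhibition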
Cdr2 pump inh: inhibitors of Candida albicans Cdr2 efflux pump; 1,700 tested, 4% active; AID 588520; Nile Red retention ratio vs DMSO, % at 10 µM; shares compounds with Efflux pump inh; S. cerevisiae AD/CaCDR2, Nile Red retention, flow cytometry; in the data active = Nile Red retention ratio vs DMSO above about 190%;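 also: higher ratio means more blocking of Cdr2 efflux of the dye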
CaCdr1 efflux inh: Candida Cdr1 efflux pump inhibition; inhibition, % at 10 µM; S. cerevisiae AD/CaCDR1, Nile Red efflux, flow cytometry; shares compounds with Efflux pump inh; 1,700 tested, 1% active;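 active = inhibition above the screen-wide mean plus twice its standard deviation, cut at about 32% in these data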
Numbers stand for hits; i = inactive; nt = not tested or not shown; + = active, no number.

SMILES	PolyA inhibitor	GSK3A inh	GSK3beta inhib	Efflux pump inh	STK33 kinase inh	Cmpd fluor yeast	CaMdr1 efflux inh	Cdr2 pump inh	CaCdr1 efflux inh
CCN(CC)c1ccc(/C=C/c2cc(-c3ccccc3)c3ccccc3n2)cc1	i	i	i	1.9	i	i	i	i	i
C(=C\c1ccccc1)/CNn1cnnc1	i	i	i	i	i	nt	nt	nt	nt
CCCCCCCCCCCCCCCC[n+]1ccc(/C=N/O)cc1	nt	i	nt	2.0	i	i	i	i	i
COc1cc(SC)ccc1C(=O)Nc1nccs1	i	i	i	1.0	i	i	i	i	i
COc1ccccc1NC(=O)C1CCN(S(=O)(=O)c2cccs2)CC1	nt	i	nt	172	i	i	i	i	i
COc1ccc(-c2cc(=O)n(-c3ccc([N+](=O)[O-])cc3)[nH]2)cc1	i	i	i	14	i	i	i	i	i
CSc1nsc(SC)c1C(=O)NC(=O)Nc1cccnc1	i	i	i	0.8	i	i	i	i	i
CCC(C)(C)NC(=O)C(c1ccc(F)cc1)N(Cc1cccs1)C(=O)c1cnccn1 (stereo not drawn)	i	i	i	i	i	nt	nt	nt	nt
COC(=O)c1ccc(/C=C(\C#N)c2nc3ccccc3s2)cc1	i	i	i	i	i	i	i	i	i
CCOC(=O)c1sc2nc3c(SCC(=O)O)cc(C(=O)c4ccccc4O)cn3c(=O)c2c1C	i	i	i	1.5	i	i	i	i	i
O=C(CCc1ccccc1)Nc1cccc([N+](=O)[O-])c1	i	i	i	i	i	nt	nt	nt	nt
COc1ccc2c(-c3ccc(OCCN4CCCCC4)cc3)c(-c3ccccc3OC)sc2c1	nt	nt	nt	i	nt	i	i	i	i
COc1ccc(OC)c(-c2csc(NC(=O)CN3C(=O)C4CCCCC4C3=O)n2)c1 (stereo not drawn)	i	nt	i	0.4	nt	i	i	i	i
CSCc1ccc(C(=O)NCCSc2ccc(Br)cc2)cc1	i	i	i	7.4	i	i	i	i	i
CC1Cc2cc(S(=O)(=O)N3CCCCC3)ccc2N1C(=O)C1CCC1 (stereo not drawn)	i	i	i	i	i	i	i	i	i
COc1cc2c(cc1OC)CN(C(=S)Nc1cccc(Cl)c1C)CC2	i	i	i	0.7	i	i	i	i	i
CCOc1ccc(-c2c(C(=O)N/N=C/c3ccccc3)nnn2-c2nonc2N)cc1	i	i	i	i	i	i	i	i	i
CCCCOc1ccc(C(=O)N/C(=C\c2ccc([N+](=O)[O-])cc2)C(=O)OCc2ccco2)cc1	nt	i	i	0.4	i	i	i	i	i
O=C(COC(=O)c1ccc(Cl)nc1)NC(=O)c1ccccc1	i	i	i	0.6	i	i	i	i	i
O=C(COC(=O)/C=C/c1cccc(C(F)(F)F)c1)Nc1ccc(Cl)cn1	nt	i	nt	0.6	i	i	i	i	i
Cc1ccc(/C=C/C(=O)OCC(=O)NCCN2C(=O)CSC2=O)cc1	i	i	i	i	i	nt	nt	nt	nt
Cc1cc(C)cc(C(=O)N2CC(C)OC(C)C2)c1 (stereo not drawn)	i	i	i	i	i	nt	nt	nt	nt
N/C(=N\OC(=O)Cc1cccs1)c1ccc(Cl)cc1	i	i	i	i	i	i	i	i	i
COc1ccc(NC(=O)Nc2ccccc2F)cc1Cl	i	i	i	i	i	nt	nt	nt	nt
COc1ccc(-c2cc(C(=O)Nc3ccc(OC)c(OC)c3)no2)cc1	i	i	i	1.4	i	i	i	i	i
SMILES	PolyA inhibitor	GSK3A inh	GSK3beta inhib	Efflux pump inh	STK33 kinase inh	Cmpd fluor yeast	CaMdr1 efflux inh	Cdr2 pump inh	CaCdr1 efflux inh
C/C(=N\NC(=O)c1nnn(-c2nonc2N)c1CSc1ccccc1)c1ccc2c(c1)OCO2	i	i	i	1.0	i	i	i	i	i
C/C(=N/NC(=O)c1cccs1)c1cccs1	i	i	i	i	i	nt	nt	nt	nt
Cc1cc(C)n2nc(-c3ccco3)nc2n1	i	i	i	i	i	nt	nt	nt	nt
Cc1ccsc1/C=N\NC(=O)c1n[nH]c2c1CCC2	i	i	i	11.4	i	i	i	i	i
Cc1ccc(N2CC(O)Cn3c2nc2c3c(=O)[nH]c(=O)n2C)cc1 (stereo not drawn)	i	i	i	i	i	nt	nt	nt	nt
C#CCNC(=O)C1=C[C@@H](c2ccc(Br)cc2)C[C@@H](OCCCCO)O1	i	i	i	i	i	nt	nt	nt	nt
Cc1ccc2nc(-c3cccnc3SCC(=O)N3c4ccccc4CC3C)[nH]c2c1 (stereo not drawn)	i	i	i	i	i	nt	nt	nt	nt
O=C(/C=C/c1ccc(Br)cc1)c1ccc(NC(=O)c2ccco2)cc1	i	i	i	5.8	i	i	i	i	i
COc1ccccc1-c1sc2ccccc2c1-c1ccc(OCCN2CCCCC2)cc1	nt	nt	nt	40	nt	i	i	i	i
CSCCC(NC(=O)c1ccccc1Cl)C(=O)N1CCN(C(c2ccccc2)c2ccccc2)CC1 (stereo not drawn)	i	i	i	0.5	i	i	i	i	i
Cc1cc(C(=O)COC(=O)c2ccc[nH]c2=O)c(C)n1-c1ccccc1	i	i	i	i	i	nt	nt	nt	nt
BrC(=C\c1ccccc1)/C=N/Nc1nc2ccccc2[nH]1	i	i	i	2.5	i	i	i	i	i
Cc1cnc(NC(=O)C2COc3ccccc3O2)s1 (stereo not drawn)	i	i	i	i	i	nt	nt	nt	nt
O=C(CCn1ccnc1)Nc1ccc2ccccc2c1	i	i	i	i	i	nt	nt	nt	nt
COC(=O)c1nn(-c2ccccc2)nc1-c1nn(-c2ccccc2)nc1C(=O)OC	i	i	i	0.4	i	i	i	i	i
Cc1ccc(NC(=O)c2cccc(S(=O)(=O)N(C)c3ccccc3)c2)cc1S(=O)(=O)N1CCOCC1	i	i	i	8.0	i	i	i	i	i
Cc1cc(C)cc(NC(=O)c2ccc(NC(=O)c3ccco3)cc2)c1	i	i	i	i	i	i	i	i	i
COc1ccc(Nc2nc(N)c([N+](=O)[O-])c(NC3CCCCC3)n2)cc1	i	i	i	i	i	nt	nt	nt	nt
CC(=O)c1c(N2CCN(Cc3ccccc3)CC2)[nH]c(-c2ccccc2)nc1=S	i	i	i	0.5	i	i	i	i	i
CNc1nc2[nH]c(=O)c3c(c2s1)OC(N)=C(C#N)C3c1ccccc1 (stereo not drawn)	i	i	i	9.7	i	i	i	i	i
N#Cc1cccc(NC(=O)COC(=O)C2CCC2)c1	i	i	i	i	i	nt	nt	nt	nt
